The results in this text go back to ChEMBL document CHEMBL1141612, “Glyconanobiotics: Novel carbohydrated nanoparticle antibiotics for MRSA and Bacillus anthracis” (2008).

What is called MIC is the least concentration at which growth counts as inhibited. Low values mean a more susceptible organism, high ones a less susceptible organism.

Type in all cases: functional
For test [1], the system named is Staphylococcus aureus. Kind of test: Antibacterial activity against Staphylococcus aureus ATCC 25923 after 24 hrs by broth dilution MIC assay. The settings on record: ATCC 25923, 24 h. In short, it runs like this: (§1)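 Broth serial dilution. For nanoparticle emulsions, the drug content is assumed equal to the amount used in the polymerization, expressed as µg drug per mL of undiluted emulsion.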

In test [2] the test system is Staphylococcus aureus. In words: Antibacterial activity against methicillin-resistant Staphylococcus aureus ATCC 43300 after 24 hrs by broth dilution MIC assay. The settings on record: ATCC 43300, 24 h. Summed up:
as §1
(In general: Dilution methods test growth across graded concentrations, often in twofold steps.)

Test [3] concerns Bacillus anthracis. In words: Antibacterial activity against Bacillus anthracis after 24 hrs by broth dilution MIC assay. In short, it runs like this: as §1

In brackets after ≈: the same amount, converted by molar mass.

`CC1(C)S[C@@H]2[C@H](NC(=O)Cc3ccccc3)C(=O)N2[C@H]1C(=O)O` [PENICILLIN G]: the minimal inhibitory concentration (MIC) was found to be 0.012 µg/mL (≈ 0.0359 µM) in test [1] and 16 µg/mL (≈ 47.8 µM) in test [2].
For `C=CC(=O)O[C@@H]1[C@@H]2OC(C)(C)O[C@@H]2O[C@@H]1C(COC(C)=O)OC(=O)CCC(=O)N1CCN(c2cc3c(cc2F)c(=O)c(C(=O)O)cn3C2CC2)CC1` (stereo partly specified) [CIPROFLOXACIN ACRYLATE], the MIC was 32 µg/mL (≈ 43.9 µM) in test [1], 32 µg/mL (≈ 43.9 µM) in test [2] and 16 µg/mL (≈ 21.9 µM) in test [3].
With `C=CC(=O)O[C@@H]1[C@H]2OC(C)(C)O[C@H]2O[C@@H]1C(COC(=O)CCC(=O)O[C@H]1C(=O)N(SC(C)CC)[C@H]1c1ccccc1Cl)OC(=O)CCC(=O)O[C@H]1C(=O)N(SC(C)CC)[C@H]1c1ccccc1Cl` (stereo partly specified) [LACTAM MONOMER], the MIC turned out to be 128 µg/mL (≈ 127 µM) in test [1], 128 µg/mL (≈ 127 µM) in test [2] and 64 µg/mL (≈ 63.4 µM) in test [3].
For `C=CC(=O)O[C@@H]1[C@@H]2OC(C)(C)O[C@@H]2O[C@@H]1C(COC(C)=O)OC(=O)CCC(=O)N[C@@H]1C(=O)N2C1SC(C)(C)[C@@H]2C(=O)O` (stereo partly specified), the MIC in test [1], in test [2] and in test [3] was over 256 µg/mL each time.
